Molecules are shown by their SMILES. A value given as a limit tells only on which side of the number the result lay.

The text below walks through data of article PMC8335715 (Medicinal Chemistry Research, 2021).

The assay deals with rat lens ALR2 (Rattus norvegicus, UniProt P07943). The experiment in a line: ALR2 enzyme inhibition assay. The class given is biochemical. To be noted: ratio IC50 ALR1 / IC50 ALR2; called SF in text. The gist of the method:
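Rat lens enzyme (male Wistar) was partially purified: homogenised in cold water, spun at 10.000 g, fractionated with ammonium sulfate (40/50/75%). Substrate was D,L-glyceraldehyde in 0.067 M phosphate, pH 6.2, at 30 °C. Substrate started the reaction, and a substrate-free blank corrected NADPH oxidation. Test compound was in NaHCO3 or DMSO (1% final). IC50 came from least-squares fit of the linear semilog portion (25–75% inhibition), at least two experiments. The selectivity index was calculated against kidney-enzyme IC50.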

As to `COc1ccc2nc(/N=C3/NC(=O)C(=Cc4ccc(O)cc4)S3)sc2c1` [Compound 2, (Z)-5-(4-hydroxybenzylidene)-2-((6-methoxybenzo[d]thiazol-2-yl)imino)thiazolidin-4-one], the “Selectivity index (ALR1/ALR2)” value is on record as less than 1.
The value for `COc1ccc(/C=C2\SC(=Nc3nc4ccc(OC)cc4s3)NC2=O)cc1` [Compound 3, (Z)-2-((6-methoxybenzo[d]thiazol-2-yl)imino)-5-(4-methoxybenzylidene)thiazolidin-4-one] was less than 1; that for `COc1ccc2nc(/N=C3/NC(=O)C(=Cc4ccc(O)c(OC)c4)S3)sc2c1` [Compound 4, (Z)-5-(4-hydroxy-3-methoxybenzylidene)-2-((6-methoxybenzo[d]thiazol-2-yl)imino) thiazolidin-4-one] was less than 1.
